# Assay results from different studies.
# Protocols differ between the studies behind these lines.
# Target: Serine/threonine-protein kinase PAK 3 (PAK3, Homo sapiens, UniProt O75914)
SMILES,effect on,action,method,tested at,measurement,result
COc1ccccc1N1CCN(c2ncnc3[nH]nc(Br)c23)CC1,enzyme activity,inhibitor,,1 µM,inhibition,-12%
COc1cc(Cl)c(C(=O)N[C@@H](CN[C@H]2CC[C@@H](N)CC2)Cc2ccc(C#N)cc2)cc1-c1ccc(CN[C@H](C)c2ccc(C)cc2)o1,enzyme activity,inhibitor,,1 µM,remaining activity,101%
Clc1ccc(Nc2nnc(Cc3ccncc3)c3ccccc23)cc1,cell-free assay,,,0.5 µM,remaining signal,107%
N[C@H]1CCN(c2nccc(-c3cnn4ncccc34)n2)C1,binding,,,1 µM,remaining binding,100%
O=C(Nc1cnn(-c2csc(C(=O)NC3COC3)c2)c1)Nc1c(F)cccc1Cl,enzyme activity,inhibitor,,5 µM,remaining activity,64.2%
CC(C)CC(=O)N1CCc2nc(-c3ccc(Br)cc3)nc(N(C)Cc3ccccc3)c2C1,cell-free assay,,competition with immobilised ligand,0.1 µM,remaining binding,100%
Cc1ccc(C(=O)Nc2ccc(CN3CCN(C)CC3)c(C(F)(F)F)c2)cc1C#Cc1cnc2cccnn12,enzyme activity,inhibitor,,23.5 nM,remaining activity,3.6%
Cc1ccc(C(=O)NCc2ccsc2)cc1C#Cc1cn(C(C)C)c2ncnc(N)c12,enzyme activity,inhibitor,,1 µM,activity vs control,78%
Cc1nc(C2CCN(C(=O)c3ccc(OC(F)(F)F)cc3N)CC2)c2ncc(N3CCN(C)CC3)cc2n1,cell-free assay,,competition with immobilised ligand,1 µM,remaining binding,100%
CNC(=O)c1cc(Oc2ccc(NC(=O)Nc3ccc(Cl)c(C(F)(F)F)c3)cc2)ccn1,enzyme activity,inhibitor,,10 µM,inhibition,74%
CNC(=O)Nc1ccc2c(c1)CC[C@@]21OC(=O)N(CC(=O)N(Cc2ccc(F)cc2)[C@@H](C)C(F)(F)F)C1=O,cell-free assay,,competition with immobilised ligand,1 µM,remaining binding,91%
Cc1ccc(Nc2nccc(N(C)c3ccc4c(C)n(C)nc4c3)n2)cc1S(N)(=O)=O,enzyme activity,inhibitor,,10 µM,inhibition,61%
O=C(Nc1cccnn1)N1CC(C/C=C/c2cncc(Oc3ccc(C(F)(F)F)cn3)n2)C1,cell-free assay,,competition with immobilised ligand,1 µM,remaining binding,100%
N#CCCc1ccc2c(c1)-c1[nH]c3ccc([N+](=O)[O-])cc3c1CC(=O)N2,cell-free assay,,,0.5 µM,remaining signal,97.1%
CN(C)CC#Cc1ccc(OCCCc2sc(N3CCc4cccc(C(=O)Nc5nc6ccccc6s5)c4C3)nc2C(=O)O)c(F)c1,cell-free assay,,competition with immobilised ligand,1 µM,remaining binding,97%
C[S+]([O-])c1ccc(-c2nc(-c3ccncc3)c(-c3ccc(F)cc3)[nH]2)cc1 (stereo not drawn),cell-free assay,,,0.5 µM,remaining signal,102%
COc1cc2ncnc(Nc3ccc(Oc4ccccc4)cc3C)c2cc1OC,enzyme activity,inhibitor,,1 µM,inhibition,3%
COc1cc(-c2cn(C3CCc4ccccc4N(CC(F)(F)F)C3=O)nn2)ccc1-n1ccc(C)n1 (stereo not drawn),cell-free assay,,competition with immobilised ligand,1 µM,remaining binding,100%
